For series [1], the system named is Rattus norvegicus. Put plainly: Antiinflammatory activity in albino rat assessed as inhibition of carrageenan-induced paw edema at 5 mg/kg, po administered 30 mins before carrageenan challenge measured after 2 hrs. The format is functional. In a few lines: (§1)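 Rats dosed orally with compound suspended in 0.5% carboxymethyl cellulose; controls got CMC vehicle. 30 min later, 0.1 mL freshly prepared 1% carrageenan in normal saline injected subplantar into right hind paw. Paw thickness measured at 60, 120 and 180 min after dosing. Result given as % inhibition of edema ± S.E.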

The test system of series [2] is Rattus norvegicus. The series is described as follows: Antiinflammatory activity in albino rat assessed as inhibition of carrageenan-induced paw edema at 5 mg/kg, po administered 30 mins before carrageenan challenge measured after 3 hrs. Format: functional. In a few lines: as §1
In general terms: The carrageenan paw model is a standard test of acute inflammation.

Series [3] deals with Rattus norvegicus. The series is described as follows: Antiinflammatory activity in albino rat assessed as inhibition of carrageenan-induced paw edema at 5 mg/kg, po administered 30 mins before carrageenan challenge measured after 1 hr. The format is functional. In a few lines: as §1
A short description of series [4]: Toxicity in ip dosed albino mouse assessed as mortality after 24 hrs. The format is organism-based. The note with it: in vivo. In a few lines:
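Adult male albino mice (25-30 g), groups of five, given graded doses intraperitoneally. Mortality per group recorded 24 h after injection. LD50 calculated by a graphical method.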

In series [5] the test system is Rattus norvegicus. The series is described as follows: Gastrointestinal toxicity in albino rat assessed as ulcer index at 100 mg/kg, po after 6 hrs. Format: organism-based. The following applies: in vivo. On the set-up: dose 100 mg/kg, route oral. In a few lines: (§2)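 Oral dosing by stomach tube with suspensions in 0.5% w/v aqueous carboxymethyl cellulose (10, 50, 100 mg/kg); controls got equal volume of vehicle. Rats killed at 6 h, stomachs opened along greater curvature, washed, mucosa examined by stereomicroscope. Ulcer = lesion ≥0.5 mm; five patches = 1 mm. Ulcer index = summed lesion lengths divided by animal number; groups of 6.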

The test system of series [6] is Rattus norvegicus. Put plainly: Gastrointestinal toxicity in albino rat assessed as ulcer index at 10 mg/kg, po after 6 hrs. On the set-up: dose 10 mg/kg, route oral. The following applies: in vivo. Format: organism-based. In a few lines: as §2
The test system of series [7] is Rattus norvegicus. The series is described as follows: Gastrointestinal toxicity in albino rat assessed as ulcer index at 50 mg/kg, po after 6 hrs. Format: organism-based. On the set-up: dose 50 mg/kg, route oral. The following applies: in vivo. In a few lines: as §2

Turning to `CCOC(=O)Cc1nc(N)n(C(=O)c2ccccc2)n1`, the inhibition in vivo at 5 mg/kg with Rattus norvegicus [1] was determined as 38.5%; in the series on Rattus norvegicus [2] it was 57.5%; in the series with Rattus norvegicus [3] it was 31.6%.
For the compound `Nc1nc(CC(=O)O)n[nH]1`, the values for the inhibition in vivo at 5 mg/kg with Rattus norvegicus [1], in the series on Rattus norvegicus [2] and in the series on Rattus norvegicus [3] were 29.5%, 48.1% and 22.3%, respectively.
Take `CCOC(=O)Cc1nc(N)n(C(=O)c2ccc(Br)cc2)n1`: the inhibition in vivo at 5 mg/kg with Rattus norvegicus [1] stood at 43%; in the series on Rattus norvegicus [2], 64.1%; in the series on Rattus norvegicus [3], 34.8%. Further, the LD50 at 24 h in series [4] is 120 mg/kg.
For `CCOC(=O)Cc1nc(N)n(C(=O)c2ccc(OC)cc2)n1`, the inhibition in vivo at 5 mg/kg worked out at 41.5% in the series with Rattus norvegicus [1], 60% in the series on Rattus norvegicus [2] and 32.8% in the series on Rattus norvegicus [3].
With `CCOC(=O)Cc1nc(N)n(C(=O)c2ccc([N+](=O)[O-])cc2)n1`, the inhibition in vivo at 5 mg/kg worked out at 46.3% in the series on Rattus norvegicus [1], 68.2% in the series with Rattus norvegicus [2] and 36.1% in the series with Rattus norvegicus [3]. Also, the 50% lethal dose (LD50) at 24 h in series [4] was 90 mg/kg.
Turning to `CCOC(=O)Cc1nc(N)n(C(=O)c2ccc(Cl)cc2)n1`, the UI in the series on Rattus norvegicus [5] amounted to 0.75; in the series with Rattus norvegicus [6], 0; in the series on Rattus norvegicus [7], 0.5. For the same compound, the inhibition in vivo at 5 mg/kg in the series with Rattus norvegicus [1] turned out to be 42.3%; with Rattus norvegicus [2], 62.8%; in the series on Rattus norvegicus [3], 34.2%. Also, the LD50 at 24 h in series [4] turned out to be 130 mg/kg.
Turning to `CCOC(=O)Cc1n[nH]c(NC(=O)c2ccc([N+](=O)[O-])cc2)n1`, the inhibition in vivo at 5 mg/kg came out at 42.1% in the series with Rattus norvegicus [1], 59.8% in the series on Rattus norvegicus [2] and 32.6% with Rattus norvegicus [3].
The like results for `CCOC(=O)Cc1n[nH]c(NC(=O)c2ccc(OC)cc2)n1` were, in that order, 38.2%, 56% and 30.2%.
The like results for `CCOC(=O)Cc1n[nH]c(N)n1` were, in that order, 33.6%, 51.8% and 25%.
The matching figures for `CCOC(=O)Cc1n[nH]c(NC(=O)c2ccc(Br)cc2)n1`: 40.4%, 58.8% and 31.3%.
As to `CCOC(=O)Cc1n[nH]c(NC(=O)c2ccccc2)n1`, the values for the inhibition in vivo at 5 mg/kg with Rattus norvegicus [1], with Rattus norvegicus [2] and with Rattus norvegicus [3] were 36.2%, 55.3% and 26.8%, respectively.
With `CCOC(=O)Cc1n[nH]c(NC(=O)c2ccc(Cl)cc2)n1`, the UI came out at 0.75 in the series with Rattus norvegicus [5], 0 in the series with Rattus norvegicus [6] and 0 in the series on Rattus norvegicus [7]. The inhibition in vivo at 5 mg/kg in the series on Rattus norvegicus [1] was 39.1%; in the series on Rattus norvegicus [2], 58.5%; with Rattus norvegicus [3] it was 31.1%.
Consider `COc1ccc2c(c1)c(CC(=O)O)c(C)n2C(=O)c1ccc(Cl)cc1` [INDOMETHACIN], for which the UI in the series with Rattus norvegicus [5] stood at 2.1; with Rattus norvegicus [6], 2.5; in the series with Rattus norvegicus [7], 1.9. Also, the inhibition in vivo at 5 mg/kg was found to be 40.1% in the series with Rattus norvegicus [1], 60.8% with Rattus norvegicus [2] and 31.5% with Rattus norvegicus [3]. In addition, the LD50 at 24 h in series [4] stood at 50 mg/kg.

Broadly, the inhibition in vivo is how much of the control response was suppressed. A word on the LD50: it is the dose expected to kill half of the subjects tested.

The values are drawn from ChEMBL document CHEMBL1152856, “Design, synthesis and molecular modeling study of acylated 1,2,4-triazole-3-acetates with potential anti-inflammatory activity” (Eur J Med Chem, 2009).
